Active and inactive are the calls of the source. The calls are words filed in the database; no cut-off is given here.
Assays:
[1] = molecular target: T1, Histone-lysine N-methyltransferase SETD7 (Homo sapiens) (UniProt Q8WTS6); assay: Inhibition of methyl transferase activity of SET7/9 at 50 uM using biotinylated histone H3(1-21) substrate by In-vitro time resolved fluorescence immunosorbent methyltransferase assay
T1 sequence (whole entry): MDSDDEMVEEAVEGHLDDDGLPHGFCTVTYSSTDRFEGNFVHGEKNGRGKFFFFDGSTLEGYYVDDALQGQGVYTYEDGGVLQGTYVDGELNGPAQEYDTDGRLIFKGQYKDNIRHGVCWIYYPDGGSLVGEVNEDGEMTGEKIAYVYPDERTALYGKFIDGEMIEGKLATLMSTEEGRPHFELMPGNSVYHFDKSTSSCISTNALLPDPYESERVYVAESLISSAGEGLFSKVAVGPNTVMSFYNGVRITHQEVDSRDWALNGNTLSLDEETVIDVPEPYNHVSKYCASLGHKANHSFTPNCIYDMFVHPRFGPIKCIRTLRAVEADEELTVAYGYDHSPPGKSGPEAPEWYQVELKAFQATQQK
Method in brief: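 Biotinylated human histone H3 peptide (aa 1-21, 20 pmol/well) bound to streptavidin plates. Recombinant human GST-Set7/9 preincubated with inhibitor (DMSO) 10 min at 30 °C, then transferred to wells; reaction started with SAM. Methylation detected with rabbit anti-methyl H3K4 antibody and europium-labelled anti-rabbit IgG, read by time-resolved fluorescence (340/615 nm) after enhancement solution.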

[2] = molecular target: T2, Protein arginine N-methyltransferase 1 (Homo sapiens, UniProt Q99873); assay: Inhibition of human recombinant PRMT1-mediated arginine methylation using nonhistone protein Npl3 substrate by ELISA
Target sequence in this assay (Q99873 whole entry): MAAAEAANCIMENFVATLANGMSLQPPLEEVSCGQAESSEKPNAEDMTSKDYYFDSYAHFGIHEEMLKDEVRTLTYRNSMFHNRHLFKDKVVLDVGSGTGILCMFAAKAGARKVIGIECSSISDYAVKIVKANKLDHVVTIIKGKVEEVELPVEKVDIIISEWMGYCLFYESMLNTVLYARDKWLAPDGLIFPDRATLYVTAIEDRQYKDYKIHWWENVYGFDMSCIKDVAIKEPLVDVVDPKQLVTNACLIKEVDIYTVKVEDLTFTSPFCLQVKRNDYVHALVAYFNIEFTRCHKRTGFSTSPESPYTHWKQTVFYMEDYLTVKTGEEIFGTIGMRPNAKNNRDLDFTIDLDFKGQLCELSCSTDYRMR

[3] = test system: LNCaP; assay: Inhibition of androgen dependent transcription in human LNCAP cells assessed as blockade of R1881-induced transcription at 25 uM by androgen derived MMTV-luciferase reporter gene assay; assay type: functional, cell-based
Method in brief: (§1)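 LNCaP cells (2×10^5) grown in RPMI1640/10% FCS, switched to phenol-red-free RPMI1640 with 10% double-stripped FCS, transfected with 500 ng MMTV-Luc (androgen-driven) or TK-Luc (androgen-independent) reporter per well. Six hours later inhibitor or DMSO added, then overnight with or without 10^-10 M R1881; luciferase read. Three experiments in duplicate, mean + SD (n = 6).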

[4] = Growth inhibition of human MCF7a cells by MTS assay; assay type: functional
[5] = molecular target: T2, Protein arginine N-methyltransferase 1; assay: Inhibition of human recombinant PRMT1-mediated arginine methylation at 50 uM using nonhistone protein Npl3 substrate by ELISA
Target sequence in this assay (Q99873 whole entry, looked up): as the sequence (Q99873 whole entry) above

[6] = molecular target: T2, Protein arginine N-methyltransferase 1; assay: Inhibition of human recombinant PRMT1-mediated arginine methylation at 10 uM using nonhistone protein Npl3 substrate by ELISA
Target sequence in this assay (Q99873 whole entry, looked up): as the sequence (Q99873 whole entry) above

[7] = test system: LNCaP; assay: Inhibition of thymidine kinase promoter dependent transcription in human LNCAP cells at 10 uM by androgen-nondependent thymidine kinase-luciferase reporter gene assay; assay type: functional, cell-based; method in brief: as §1
[8] = test system: LNCaP; assay: Inhibition of thymidine kinase promoter dependent transcription in human LNCAP cells at 1 uM by androgen-nondependent thymidine kinase-luciferase reporter gene assay; assay type: functional, cell-based; method in brief: as §1
[9] = test system: LNCaP; assay: Inhibition of androgen dependent TMPRSS2 gene transcription in human LNCAP cells by RT-PCR preincubated for 10 mins before 1 nM synthetic androgen R1881 addition; assay type: functional, cell-based
Method in brief: (§2)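 LNCaP cells washed with PBS, starved 24 h in phenol-red-free RPMI1640 with 0.5% double-stripped FCS, then treated with inhibitor or DMSO vehicle; 10 min later stimulated overnight with or without 10⁻⁹ M R1881. DNase I-treated Trizol RNA reverse transcribed; target mRNA quantified by SYBR green I quantitative PCR with ROX passive reference.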

[10] = test system: LNCaP; assay: Inhibition of androgen dependent transcription in human LNCAP cells assessed as blockade of R1881-induced transcription at 1 to 25 uM by androgen derived MMTV-luciferase reporter gene assay; assay type: functional, cell-based; method in brief: as §1
[11] = test system: LNCaP; assay: Inhibition of androgen dependent FKBP5 gene transcription in human LNCAP cells by RT-PCR preincubated for 10 mins before 1 nM synthetic androgen R1881 addition; assay type: functional, cell-based; method in brief: as §2
[12] = test system: LNCaP; assay: Inhibition of androgen dependent MAF gene transcription in human LNCAP cells by RT-PCR preincubated for 10 mins before 1 nM synthetic androgen R1881 addition; assay type: functional, cell-based; method in brief: as §2
[13] = test system: LNCaP; assay: Inhibition of androgen dependent MAK gene transcription in human LNCAP cells by RT-PCR preincubated for 10 mins before 1 nM synthetic androgen R1881 addition; assay type: functional, cell-based; method in brief: as §2
[14] = test system: LNCaP; assay: Inhibition of androgen dependent NKX3.1 gene transcription in human LNCAP cells by RT-PCR preincubated for 10 mins before 1 nM synthetic androgen R1881 addition; assay type: functional, cell-based; method in brief: as §2
[15] = test system: LNCaP; assay: Inhibition of androgen dependent IGF1-R gene transcription in human LNCAP cells by RT-PCR preincubated for 10 mins before 1 nM synthetic androgen R1881 addition; assay type: functional, cell-based; method in brief: as §2
[16] = test system: LNCaP; assay: Inhibition of androgen dependent […] gene transcription in human LNCAP cells by RT-PCR preincubated for 10 mins before 1 nM synthetic androgen R1881 addition; assay type: functional, cell-based; method in brief: as §2
[17] = test system: LNCaP; assay: Inhibition of androgen dependent PER1 gene transcription in human LNCAP cells by RT-PCR preincubated for 10 mins before 1 nM synthetic androgen R1881 addition; assay type: functional, cell-based; method in brief: as §2
[18] = test system: LNCaP; assay: Inhibition of androgen dependent ELK4 gene transcription in human LNCAP cells by RT-PCR preincubated for 10 mins before 1 nM synthetic androgen R1881 addition; assay type: functional, cell-based; method in brief: as §2
[19] = test system: LNCaP; assay: Inhibition of androgen dependent GREB1 gene transcription in human LNCAP cells by RT-PCR preincubated for 10 mins before 1 nM synthetic androgen R1881 addition; assay type: functional, cell-based; method in brief: as §2
[20] = test system: LNCaP; assay: Inhibition of androgen dependent CXCR4 gene transcription in human LNCAP cells by RT-PCR preincubated for 10 mins before 1 nM synthetic androgen R1881 addition; assay type: functional, cell-based; method in brief: as §2
[21] = test system: LNCaP; assay: Growth inhibition of human LNCAP cells by MTS assay; assay type: functional
[22] = molecular target: T3, Histone-arginine methyltransferase CARM1 (Mus musculus) (UniProt Q9WVG6); assay: Inhibition of mouse FLAG-tagged CARM1-mediated arginine methylation using histone H3(1-31) and [14C]-SAM at 0.01 to 2 mM
T3 sequence (whole entry): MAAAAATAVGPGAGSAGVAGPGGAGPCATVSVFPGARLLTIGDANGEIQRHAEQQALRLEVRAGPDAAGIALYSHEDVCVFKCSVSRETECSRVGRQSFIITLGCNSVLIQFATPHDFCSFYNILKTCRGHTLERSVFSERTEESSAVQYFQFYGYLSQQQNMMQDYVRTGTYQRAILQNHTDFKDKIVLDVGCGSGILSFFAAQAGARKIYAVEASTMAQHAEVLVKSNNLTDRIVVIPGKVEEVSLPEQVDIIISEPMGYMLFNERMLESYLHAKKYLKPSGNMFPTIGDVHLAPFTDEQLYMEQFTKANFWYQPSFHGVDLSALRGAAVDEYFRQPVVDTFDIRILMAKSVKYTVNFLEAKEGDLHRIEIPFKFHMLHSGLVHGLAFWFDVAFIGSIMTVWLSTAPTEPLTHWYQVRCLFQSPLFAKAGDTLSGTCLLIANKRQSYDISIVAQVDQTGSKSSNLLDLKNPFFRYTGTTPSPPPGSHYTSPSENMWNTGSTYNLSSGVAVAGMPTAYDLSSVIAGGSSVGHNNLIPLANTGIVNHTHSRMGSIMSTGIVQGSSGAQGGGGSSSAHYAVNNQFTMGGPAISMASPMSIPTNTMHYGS
Method in brief: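 Flag-CARM1 (mouse, baculovirus-expressed, 250 nM) with 20 μM recombinant histone H3 and 10 μg/mL BSA in 50 mM Tris-HCl, 0.2 M NaCl, 0.5 mM DTT, pH 8.0, preincubated with inhibitor (0.01–2 mM) 30 min at room temperature, centrifuged; started with 10 μM ¹⁴C-SAM, 15 min at 25 °C. SDS-PAGE, phosphorimager quantitation of H3 radioactivity.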

[23] = test system: LNCaP; assay: Inhibition of androgen-independent GAPDH gene transcription in human LNCAP cells by RT-PCR preincubated for 10 mins before 1 nM synthetic androgen R1881 addition; assay type: functional, cell-based; method in brief: as §2

SMILES	inhibition [5] [%]	inhibition [6] [%]	other results
Nc1ccc(S(=O)(=O)NCc2ccccn2)cc1			inhibition [1]: 14%; IC50 [2]: 70.7 µM
O=C(Nc1ccc(S(=O)(=O)NCCc2ccccc2)cc1)c1ccc(Cl)c(Cl)c1			inhibition [3]: Active; GI50 [4]: 52.2 µM; inhibition [1]: 37%
O=C(Cc1ccccc1)Nc1ccc(S(=O)(=O)NCCc2ccccc2)cc1	10	< 5	
Nc1ccc(S(=O)(=O)NCCc2ccc(Cl)cc2)cc1	< 5		
Nc1ccc(S(=O)(=O)NCc2ccccc2)cc1	28	22	
Nc1ccc(S(=O)(=O)c2ccc(NC(=O)NCc3ccccc3)cc2)cc1	13.6	< 5	
O=C(Nc1ccc(S(=O)(=O)NCCc2ccccc2)cc1)c1ccccc1	20	15	
CCC(=O)Nc1ccc(S(=O)(=O)c2ccc(N)cc2)cc1	70.6	23.5	
O=S(=O)(NCCc1ccccc1)c1ccc(Cl)cc1	< 5		
COc1ccc(CNS(=O)(=O)c2ccc(N)cc2)cc1	19	12	
Nc1ccc(S(=O)(=O)NCc2ccc(Cl)cc2)cc1	< 5		
Nc1ccc(C(=O)NCc2ccccc2)cc1	47		
O=C(CCl)Nc1ccc(S(=O)(=O)c2ccc(NC(=O)CCl)cc2)cc1			inhibition [7]: inactive; inhibition [8]: inactive; inhibition [9]: Active; inhibition [10]: Active; GI50 [4]: 1.97 µM; inhibition [11]: Active; inhibition [1]: < 5%; inhibition [12]: Active; IC50 [2]: 1.5 µM; inhibition [13]: Active; inhibition [14]: Active; inhibition [15]: Active; inhibition [16]: Active; inhibition [17]: Active; inhibition [18]: Active; inhibition [19]: Active; inhibition [20]: Active; GI50 [21]: 4.49 µM; inhibition [22]: inactive; inhibition [23]: inactive
CCCC(=O)Nc1ccc(S(=O)(=O)c2ccc(NC(=O)CCC)cc2)cc1	44.1	14.7	
Nc1ccc(S(=O)(=O)c2ccc(NC(=O)Cc3ccccc3)cc2)cc1	41.2	35.3	inhibition [1]: < 5%
CC(NS(=O)(=O)c1ccc(N)cc1)c1ccccc1 (configuration not stated)	40	28	
O=C(Nc1ccc(S(=O)(=O)NCCc2ccccc2)cc1)c1ccc(-c2ccccc2)cc1	42	39	
O=S(=O)(NCCc1ccccc1)c1ccc(NS(=O)(=O)c2ccc(Cl)cc2)cc1			inhibition [1]: 58%; IC50 [2]: 5 µM; inhibition [22]: inactive
Nc1ccc(S(=O)(=O)NCCc2ccc(O)cc2)cc1	37	30	
O=C(Cc1ccccc1)Nc1ccc(S(=O)(=O)c2ccc(NC(=O)Cc3ccccc3)cc2)cc1			inhibition [1]: 31%
O=C(Nc1ccc(S(=O)(=O)NCCc2ccccc2)cc1)c1ccc(Br)cc1	41	23	
CC(NC(=O)c1ccc(N)cc1)c1ccccc1 (configuration not stated)	34		
CCC(=O)Nc1ccc(S(=O)(=O)c2ccc(NC(=O)CC)cc2)cc1	< 5		
Nc1ccc(C(=O)Nc2ccc(S(=O)(=O)NCCc3ccccc3)cc2)cc1	40	40	
